ChEMBL document CHEMBL4480384, “Benzo[d]thiazol-2(3H)-ones as new potent selective CB2 agonists with anti-inflammatory properties” (Eur J Med Chem, 2019)
pEC50, pKi: −log10 of the molar value. In brackets after ≈: the same amount, converted by molar mass.

Tests used:
Cannabinoid receptor 2 [1] = biological target: T1, Cannabinoid receptor 2 (Homo sapiens, UniProt P34972); assay: Displacement of [3H]-CP-55940 from human CB2 receptor expressed in CHO cell membranes after 1 hr by beta-counting analysis
Cannabinoid receptor 1 [2] = biological target: T2, Cannabinoid receptor 1 (Homo sapiens, UniProt P21554); assay: Displacement of [3H]-CP-55940 from human CB1 receptor expressed in CHO cell membranes after 1 hr by beta-counting analysis
Homo sapiens = species: Homo sapiens; assay: Selectivity index, ratio of Ki for human CB1 receptor expressed in CHO cell membranes to Ki for human CB2 receptor expressed in CHO cell membranes; assay type: cell-based
Cannabinoid receptor 2 [3] = biological target: T1, Cannabinoid receptor 2; assay: Agonist activity at human CB2 receptor expressed in CHO cell membranes assessed as [35S]GTPgammaS binding after 1 hr by beta-counting analysis; assay type: functional
Cannabinoid receptor 2 [4] = biological target: T1, Cannabinoid receptor 2; assay: Agonist activity at human CB2 receptor expressed in CHO cell membranes assessed as [35S]GTPgammaS binding after 1 hr by beta-counting analysis relative to control; assay type: functional
Summary of the method: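 Membranes from hCB2-CHO cells, 40 μg protein, in 50 mM Tris-HCl, 3 mM MgCl2, 1 mM EDTA, 100 mM NaCl, 0.1% BSA, pH 7.4, with 20 μM GDP. [35S]-GTPγS was 0.05 nM final, 1 h at 30°C. Filtration on GF/B, then β-counting. Nonspecific binding was set with 100 μM Gpp(NH)p.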

HT-29 = assay: Cytotoxicity against human HT-29 cells at 10 uM after 72 hrs by MTS assay relative to control; assay type: cell-based; settings: ht-29, 72 h
Summary of the method: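 HT29 cells were grown in DMEM-Glutamax with 10% FBS at 37°C and 5% CO2. They were seeded at 3000 cells/well in triplicate and allowed 24 h. Compounds were added at 10 μM with DMSO below 0.1%, for 72 h. Read-out was the MTS colorimetric test, given as % proliferation inhibition from ≥4 experiments in duplicate.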

Cannabinoid receptor 2 [5] = biological target: T1, Cannabinoid receptor 2; assay: Displacement of [3H]-CP-55940 from human CB2 receptor expressed in CHO cell membranes at 10 uM after 1 hr by beta-counting analysis
Summary of the method: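 Competition binding to hCB2-CHO membranes (40 μg) with [3H]-CP-55,940 1 nM in Tris-HCl/MgCl2/EDTA/0.5% BSA buffer, pH 7.4, 1 h at 30°C. Final DMSO was below 0.1%. Filtration on GF/B, then β-count; HU-210 10 µM defined nonspecific binding. Compounds were first screened at 10 μM.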

[6] = Protein binding in human plasma assessed as drug recovery after 4 hrs by equilibrium dialysis method; assay type: ADME, cell-free; settings: read-out: Drug recovery
Summary of the method: (§1)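 Human plasma protein binding was measured by equilibrium dialysis, 4 h at 37°C. Both % bound and % recovery were reported.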

Mus musculus [7] = assay: Anti-inflammatory activity in C57BL6 mouse model of DSS-induced acute colitis assessed as body weight change at 10 mg/kg, ip measured on day 9 (reference value: 79.5 +/- 1.8%); assay type: functional
Mus musculus [8] = assay: Anti-inflammatory activity in C57BL6 mouse model of DSS-induced acute colitis assessed colon weight/size ratio at 10 mg/kg, ip measured on day 9 (reference value: 0.050 +/- 0.0014); assay type: functional
Mus musculus [9] = assay: Anti-inflammatory activity in C57BL6 mouse model of DSS-induced acute colitis assessed reduction in MPO activity at 10 mg/kg, ip measured on day 9 relative to control; assay type: functional; settings: 216 h
Summary of the method: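 DSS-colitis C57BL6 mice were dosed ip at 10 mg/kg daily in hydroxypropyl-β-cyclodextrin, against vehicle controls. Colon was homogenised in phosphate buffer pH 6.0 with 0.5% hexadecyltrimethyl ammonium, then sonicated and freeze-thawed. Supernatant was reacted with o-dianisidine 1 mg/ml and H2O2 0.0005%, and OD read at 450 nm. Results were normalised to Bradford protein; n = 10.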

Mus musculus [10] = assay: Anti-inflammatory activity in C57BL6 mouse model of DSS-induced acute colitis assessed iNos mRNA expression at 10 mg/kg, ip measured on day 9 (reference value: 1 +/- 0.2 a.u.); assay type: functional
Summary of the method: (§2)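 Colons came from DSS-colitis C57BL6 mice dosed ip at 10 mg/kg daily in hydroxypropyl-β-cyclodextrin, or given vehicle. Total RNA was extracted and reverse-transcribed. Sod2 and iNos mRNA were measured by SYBR Green RT-qPCR against the PolR2A reference gene. Mean ± SEM, n = 10, Mann-Whitney U test.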

Mus musculus [11] = assay: Anti-inflammatory activity in C57BL6 mouse model of DSS-induced acute colitis assessed Sod2 mRNA expression at 10 mg/kg, ip measured on day 9 (reference value: 2 +/- 0.4 a.u.); assay type: functional; summary of the method: as §2
[12] = Aqueous solubility of compound in stimulated intestinal fluid after 24 hrs by shake-flask method; assay type: physicochemical; settings: simulated intestinal fluid
Summary of the method: (§3)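 Solubility was measured by shake-flask for 24 h at room temperature in PBS pH 7.4, simulated gastric fluid or simulated intestinal fluid.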

[13] = Aqueous solubility of compound in pH 7.4 PBS after 24 hrs by shake-flask method; assay type: physicochemical; summary of the method: as §3
[14] = Aqueous solubility of compound in stimulated gastric fluid after 24 hrs by shake-flask method; assay type: physicochemical; settings: simulated gastric fluid; summary of the method: as §3
[15] = Protein binding in human plasma after 4 hrs by equilibrium dialysis method; assay type: ADME, cell-free; settings: read-out: PPB (converted); summary of the method: as §1
[16] = Permeability of the compound across apical side to basolateral side in human Caco2 after 60 mins; assay type: ADME, cell-based; settings: Caco-2, read-out: permeability
Summary of the method: (§4)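 Caco-2 monolayers were dosed apical-to-basolateral and basolateral-to-apical, pH 6.5/7.4, at 37°C. Samples were taken at 0 and 60 min, and permeability reported in 10^-6 cm/s.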

[17] = Permeability of the compound across basolateral side to apical side in human Caco2 after 60 mins; assay type: ADME, cell-based; settings: Caco-2, read-out: permeability; summary of the method: as §4
[18] = Efflux ratio of permeability in human Caco2 after 60 mins; assay type: ADME, cell-based; settings: Caco-2
Summary of the method: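 Run by a contract lab. Compound incubated with the Caco-2 cell line at 37 °C, pH 6.5/7.4, sampled at 0 and 60 min. Apparent permeability measured A-B and B-A, and the efflux ratio taken as (B-A)/(A-B).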

[19] = Stability in human liver microsomes assessed as compound remaining at 0.1 mg/ml after 60 mins; assay type: ADME, Microsome; settings: read-out: Stability
Summary of the method: (§5)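 Incubation with human liver microsomes at 0.1 mg/mL, 37°C, sampled at 0 and 60 min. Outputs were % remaining at 60 min, half-life and intrinsic clearance in μL/min/mg.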

[20] = Half life in human liver microsomes at 0.1 mg/ml after 60 mins; assay type: ADME, Microsome; summary of the method: as §5
[21] = Intrinsic clearance in human liver microsomes at 0.1 mg/ml after 60 mins; assay type: ADME, Microsome; settings: read-out: CLH; summary of the method: as §5
Cannabinoid receptor 2 [22] = biological target: T1, Cannabinoid receptor 2; assay: Agonist activity at human CB2 receptor
Cannabinoid receptor 1 [23] = biological target: T2, Cannabinoid receptor 1; assay: Agonist activity at human CB1 receptor

T2 sequence (P21554 whole entry): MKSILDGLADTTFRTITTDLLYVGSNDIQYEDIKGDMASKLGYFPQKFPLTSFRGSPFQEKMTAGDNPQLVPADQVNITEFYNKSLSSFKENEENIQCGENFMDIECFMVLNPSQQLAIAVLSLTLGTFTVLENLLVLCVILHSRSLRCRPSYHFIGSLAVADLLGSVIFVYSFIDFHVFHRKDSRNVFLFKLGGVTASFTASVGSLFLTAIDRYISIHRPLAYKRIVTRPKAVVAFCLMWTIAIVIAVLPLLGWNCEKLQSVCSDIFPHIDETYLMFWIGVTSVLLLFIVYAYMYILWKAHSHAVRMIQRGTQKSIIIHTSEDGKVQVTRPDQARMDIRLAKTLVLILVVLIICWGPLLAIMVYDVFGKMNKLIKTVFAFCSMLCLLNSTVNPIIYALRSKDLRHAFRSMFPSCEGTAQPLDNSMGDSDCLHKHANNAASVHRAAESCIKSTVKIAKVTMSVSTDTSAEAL
T1 sequence (P34972 whole entry): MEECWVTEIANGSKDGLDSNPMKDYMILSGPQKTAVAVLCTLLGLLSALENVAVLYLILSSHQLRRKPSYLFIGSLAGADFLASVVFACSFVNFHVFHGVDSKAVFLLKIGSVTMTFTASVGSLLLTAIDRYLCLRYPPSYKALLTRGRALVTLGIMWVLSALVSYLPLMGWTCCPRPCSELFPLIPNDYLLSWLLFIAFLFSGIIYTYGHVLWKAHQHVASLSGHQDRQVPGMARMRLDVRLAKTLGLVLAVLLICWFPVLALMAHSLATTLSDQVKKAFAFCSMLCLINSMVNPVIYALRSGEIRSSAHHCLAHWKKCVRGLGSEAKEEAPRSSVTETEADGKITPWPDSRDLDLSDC

Row | Compound | pKi (Cannabinoid receptor 2 [1]) | pKi (Cannabinoid receptor 1 [2]) | Ratio Ki (Homo sapiens) | inhibition (Cannabinoid receptor 2 [5]) | further results
1 | CCCCn1c(=O)sc2cc(C(=O)C34CC5CC(CC(C5)C3)C4)ccc21 | 7.59 | 6.11 | 30 | > 60% | pEC50 (Cannabinoid receptor 2 [3]): 6.82; Emax (Cannabinoid receptor 2 [4]): 152%; Activity (HT-29): 0%
2 | CCCCCn1c(=O)oc2cc(C(=O)C3C(C)(C)C3(C)C)ccc21 | < 6.00 | – | – | > 60% | –
3 | CC(C)n1c(=O)sc2cc(C(=O)C34CC5CC(CC(C5)C3)C4)ccc21 | 6.55 | < 6.00 | > 4 | > 60% | –
4 | CCCCCn1c(=O)sc2cc(C(=O)C3C(C)(C)C3(C)C)ccc21 | < 6.00 | – | – | > 60% | –
5 | CCCCCn1c(=O)sc2cc(CC34CC5CC(CC(C5)C3)C4)ccc21 | 6.84 | 6.23 | 4 | > 60% | –
6 | CCCCCn1c(=O)sc2cc(C(O)C34CC5CC(CC(C5)C3)C4)ccc21 (stereo not given) | 6.57 | < 6.00 | > 4 | > 60% | –
7 | CCCCCn1c(=O)sc2cc(C(=O)C3CCCCC3)ccc21 | 7.31 | < 6.00 | > 20 | > 60% | pEC50 (Cannabinoid receptor 2 [3]): 7.38; Emax (Cannabinoid receptor 2 [4]): 178%; Activity (HT-29): 67%
8 | CCCCCn1c(=O)sc2cc(NC(=O)C34CC5CC(CC(C5)C3)C4)ccc21 | < 6.00 | – | – | > 60% | –
9 | CCCCCn1c(=O)oc2cc(C(=O)C34CC5CC(CC(C5)C3)C4)ccc21 | < 6.00 | – | – | > 60% | –
10 | CCCCCn1c(=O)sc2cc(C(=O)c3ccccc3)ccc21 | < 6.00 | – | – | > 60% | –
11 | CCCCCn1c(=O)sc2cc(/C(=N\O)C34CC5CC(CC(C5)C3)C4)ccc21 | 6.60 | < 6.00 | > 4 | > 60% | –
12 | CCCCCn1c(=O)sc2ccc(C(=O)C34CC5CC(CC(C5)C3)C4)cc21 | 6.28 | – | – | > 60% | –
13 | CCCCCCn1c(=O)sc2cc(C(=O)C34CC5CC(CC(C5)C3)C4)ccc21 | 7.41 | 6.04 | 23 | > 60% | pEC50 (Cannabinoid receptor 2 [3]): 7.48; Emax (Cannabinoid receptor 2 [4]): 169%; Activity (HT-29): 0%
14 | CCCCCn1c(=O)sc2cc(C(OC)C34CC5CC(CC(C5)C3)C4)ccc21 (stereo not given) | 6.46 | < 6.00 | > 3 | > 60% | –
15 | CCCCCn1c(=O)sc2cc(C(=O)C34CC5CC(CC(C5)C3)C4)ccc21 | 7.87 | 6.20 | 46 | > 60% | recovery at 4 h [6]: 100%; pEC50 (Cannabinoid receptor 2 [3]): 7.38; Emax (Cannabinoid receptor 2 [4]): 157%; Activity (HT-29): 0%; Activity (Mus musculus [7]): 85.9%; Ratio (Mus musculus [8]): 0.044; inhibition in vivo at 10 mg/kg (Mus musculus [9]): 43%; Activity (Mus musculus [10]): 0.4 a.u.; Activity (Mus musculus [11]): 1.2 a.u.; solubility thermodynamic at 24 h [12]: 107 µM (≈ 41.2 µg/mL); solubility thermodynamic at 24 h [13]: 1 µM (≈ 0.384 µg/mL); solubility thermodynamic at 24 h [14]: 183 µM (≈ 70.3 µg/mL); fraction unbound at 4 h [15]: 0.11; Papp A→B at 1 h [16]: 1.8 ×10⁻⁶ cm/s; Papp B→A at 1 h [17]: 1.3 ×10⁻⁶ cm/s; efflux ratio at 1 h [18]: 0.7; remaining at 1 h [19]: 43%; half-life [20]: 48 min; microsomal CLint [21]: 146 µL/min/mg
16 | CCS(=O)(=O)Nc1ccc2c(c1)nc(C(C)(C)C)n2CC1CCC(F)(F)CC1 | – | – | – | – | pKi (Cannabinoid receptor 2 [22]): 9.06; pKi (Cannabinoid receptor 1 [23]): 7.93
17 | CCCCCn1c(=O)oc2cc(C(=O)C3CCCCC3)ccc21 | < 6.00 | – | – | > 60% | –
18 | CCCCCn1c(=O)sc2cc(/C(=N\OC)C34CC5CC(CC(C5)C3)C4)ccc21 | 6.36 | – | – | > 60% | –
19 | CCCC(C)(C)c1ccc2c(c1)OC(C)(C)[C@@H]1CC=C(C)C[C@@H]21 | 8.10 | < 6.00 | > 125 | – | –
20 | CCCCCn1c(=O)sc2cc(C(=O)C3CCCC3)ccc21 | 6.68 | < 6.00 | > 5 | > 60% | –
21 | CC(C)(C)NC(=O)c1nn(-c2ccc(F)cc2F)c2c1[C@H]1CC[C@@H]2C1 [TEDALINAB] | – | – | – | – | pKi (Cannabinoid receptor 2 [22]): 7.93; pKi (Cannabinoid receptor 1 [23]): 6.01
22 | CCCCCn1c(=O)sc2cc(C(=O)NC34CC5CC(CC(C5)C3)C4)ccc21 | < 6.00 | – | – | > 60% | –
23 | Cc1c(C(=O)c2cccc3ccccc23)c2cccc3c2n1[C@H](CN1CCOCC1)CO3 | – | – | – | – | Emax (Cannabinoid receptor 2 [4]): 181%
24 | CCCCCn1c(=O)sc2ccc(C(=O)C3CCCCC3)cc21 | < 6.00 | – | – | > 60% | –
25 | CC(Cn1c(=O)sc2cc(C(=O)C34CC5CC(CC(C5)C3)C4)ccc21)N(C)C (stereo not given) | 6.30 | – | – | > 60% | –
26 | CCCCCn1c(=O)sc2ccc(C(=O)C3C(C)(C)C3(C)C)cc21 | < 6.00 | – | – | > 60% | –
